Test results: ChEMBL document CHEMBL3813699, “Structure-Activity Relationships of a Diverse Class of Halogenated Phenazines That Targets Persistent, Antibiotic-Tolerant Bacterial Biofilms and Mycobacterium tuberculosis” (J Med Chem, 2016)
Values after ≈ are worked out from the molar mass of the structure shown. Active and inactive are the calls of the source. The calls are words filed in the database; no cut-off is given here.

Columns and labels:
Staphylococcus aureus [1] = assay: Antibiofilm activity against methicillin-resistant Staphylococcus aureus isolate 2 assessed as biofilm eradication incubated for 24 hrs by CBD assay; format: functional; details: for MBC: Staphylococcus aureus, isolate 2, 24 h
Procedure, shortened: (§1)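 Calgary Biofilm Device: pegs inoculated with mid-log culture diluted 1,000-fold in TSB + 0.5% glucose, 24 h 37 °C; washed pegs challenged with 2-fold dilutions 24 h 37 °C; pegs moved to fresh TSBG 24 h; MBEC = lowest concentration leaving no turbidity; 2–6 independent experiments.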

Staphylococcus aureus [2] = assay: Antibiofilm activity against methicillin-resistant Staphylococcus aureus BAA-1707 assessed as biofilm eradication incubated for 24 hrs by CBD assay; format: functional; details: for MBC: Staphylococcus aureus, BAA-1707, 24 h; procedure, shortened: as §1
[3] = test system: Staphylococcus epidermidis; assay: Antibacterial activity against methicillin-resistant Staphylococcus epidermidis ATCC 35984 assessed as biofilm eradication incubated for 24 hrs by CBD assay; format: functional; details: for MBC: Staphylococcus epidermidis, ATCC 35984, 24 h; procedure, shortened: as §1
Enterococcus faecium [4] = assay: Antibacterial activity against vancomycin-resistant Enterococcus faecium ATCC 700221 incubated for 16 to 18 hrs by broth microdilution method; format: functional
HeLa [5] = assay: Cytotoxicity against human HeLa cells after 24 hrs by LDH release assay; format: cell-based
Procedure, shortened: (§2)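 HeLa in DMEM + 10% FBS, 37 °C 5% CO2, at 70–80% confluence treated with 25, 50, 100 µM for 24 h; DMSO vehicle; Triton X-100 2% v/v max-LDH control, medium-only negative; supernatant with LDH reaction mix 30 min room temperature, stopped, absorbance 490 nm.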

Staphylococcus aureus [6] = assay: Antibiofilm activity against methicillin-resistant Staphylococcus aureus BAA-44 assessed as biofilm eradication incubated for 24 hrs by CBD assay; format: functional; procedure, shortened: as §1
Enterococcus faecium [7] = assay: Antibiofilm activity against […]-resistant Enterococcus faecium ATCC 700221 assessed as biofilm eradication incubated for 24 hrs by CBD assay; format: functional; details: for MBC: Enterococcus faecium, ATCC 700221, 24 h; procedure, shortened: as §1
[8] = Induction of hemolysis in human RBC at 200 uM incubated for 1 hr; format: cell-based, Erythrocyte; details: red blood cells, read-out: Activity
Procedure, shortened: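 Human RBCs (EDTA), washed three times in Tris-buffered saline pH 7.2; 2% hRBC with compound at final 200 µM, 1 h 37 °C; supernatant OD405; % hemolysis relative to DMSO (0%) and Triton X (100%).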

Staphylococcus aureus [9] = assay: Antibacterial activity against methicillin-resistant Staphylococcus aureus clinical isolate 2 incubated for 16 hrs by broth microdilution method in presence of Cu2+; format: functional; details: isolate 2, 16 h
Staphylococcus aureus [10] = assay: Antibacterial activity against methicillin-resistant Staphylococcus aureus clinical isolate 2 incubated for 16 hrs by broth microdilution method in presence of Fe2+; format: functional; details: isolate 2, 16 h
Staphylococcus aureus [11] = assay: Antibacterial activity against methicillin-resistant Staphylococcus aureus clinical isolate 2 incubated for 16 to 18 hrs by broth microdilution method; format: functional
[12] = test system: Staphylococcus epidermidis; assay: Antibacterial activity against Staphylococcus epidermidis ATCC 12228 incubated for 16 to 18 hrs by broth microdilution method; format: functional
Staphylococcus aureus [13] = assay: Antibacterial activity against methicillin-resistant Staphylococcus aureus BAA-44 incubated for 16 to 18 hrs by broth microdilution method; format: functional
Staphylococcus aureus [14] = assay: Antibacterial activity against methicillin-resistant Staphylococcus aureus BAA-1707 incubated for 16 to 18 hrs by broth microdilution method; format: functional
[15] = test system: Staphylococcus epidermidis; assay: Antibacterial activity against methicillin-resistant Staphylococcus epidermidis ATCC 35984 incubated for 16 to 18 hrs by broth microdilution method; format: functional
[16] = test system: Mycobacterium tuberculosis; assay: Antibacterial activity against Mycobacterium tuberculosis H37Ra ATCC 25177 after 7 days by two-fold serial dilution method; format: functional; details: H37Ra ATCC 25177, 168 h
Staphylococcus aureus [17] = assay: Antibacterial activity against methicillin-resistant Staphylococcus aureus clinical isolate 2 incubated for 16 hrs by broth microdilution method; format: functional; details: isolate 2, 16 h
[18] = Aqueous solubility of compound in media after 16 hrs; format: physicochemical
[19] = Dissociation constant, pKa of compound; format: physicochemical
Staphylococcus aureus [20] = assay: Antibacterial activity against methicillin-resistant Staphylococcus aureus clinical isolate 2 incubated for 16 hrs by broth microdilution method in presence of tiron; format: functional; details: isolate 2, 16 h
Staphylococcus aureus [21] = assay: Ratio of MIC for methicillin-resistant Staphylococcus aureus clinical isolate 2 in absence and presence of tiron; format: functional; design: scale not given here
Staphylococcus aureus [22] = assay: Ratio of MIC for methicillin-resistant Staphylococcus aureus clinical isolate 2 in absence and presence of Cu2+; format: functional
HeLa [23] = assay: Cytotoxicity against human HeLa cells assessed as cell death at 50 uM after 24 hrs by LDH release assay; format: cell-based; procedure, shortened: as §2
HeLa [24] = assay: Cytotoxicity against human HeLa cells assessed as induction of cell death at 100 uM after 24 hrs by LDH release assay; format: cell-based; procedure, shortened: as §2
[25] = test system: Staphylococcus epidermidis; assay: Antibiofilm activity against methicillin-resistant Staphylococcus epidermidis ATCC 35984 assessed as biofilm eradication at 0.1 to 10 uM incubated for 24 hrs by live/dead staining-based fluorescence microscopic analysis; format: functional, organism-based
Procedure, shortened: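 MRSE 35984 mid-log culture diluted 1:1,000, biofilm grown 24 h at 37 °C on glass dish, saline wash, treated in fresh media 0.1, 1, 10 µM for 24 h at 37 °C; DMSO negative control; Live/Dead stain 15 min dark, paraformaldehyde fixed, fluorescence microscopy.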

[26] = test system: Staphylococcus epidermidis; assay: Antibiofilm activity against methicillin-resistant Staphylococcus epidermidis ATCC 35984 assessed as reduction in persister cells level within biofilms MBEC incubated for 24 hrs by CBD assay; format: functional; design: scale not given: the % may be the effect or the level left
Procedure, shortened: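 After CBD challenge and recovery, pegs sonicated 30 min in PBS and plated to count viable biofilm cells (CFU/mL) at and below MBEC.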

Row | SMILES | MBEC (Staphylococcus aureus [1]) | MBC (Staphylococcus aureus [1]) | MBEC [3] | MBC [3] | MIC (Enterococcus faecium [4]) | IC50 (HeLa [5]) | MBEC (Enterococcus faecium [7]) | MBC (Enterococcus faecium [7]) | hemolysis at 1 h, 200 µM [8] | MIC (Staphylococcus aureus [9]) | MIC (Staphylococcus aureus [10]) | MIC (Staphylococcus aureus [11]) | MIC [12] | MIC (Staphylococcus aureus [13]) | MIC (Staphylococcus aureus [14]) | MIC [15] | MIC [16] | MIC (Staphylococcus aureus [17]) | other results
1 | Oc1c(Br)cc(I)c2nc3ccccc3nc12 | 62.5 µM | 31.3 µM (≈ 12.6 µg/mL) | 188 µM | 11.7 µM (≈ 4.69 µg/mL) | 6.25 µM (≈ 2.51 µg/mL) | > 100 µM | 5.9 µM | 3 µM (≈ 1.2 µg/mL) | 2.9% | 50 µM | 6.25 µM | – | – | – | – | – | – | – | MBEC (Staphylococcus aureus [2]): 93.8 µM; MBC (Staphylococcus aureus [2]): 23.5 µM (≈ 9.42 µg/mL); MBEC (Staphylococcus aureus [6]): 93.8 µM; MBC (Staphylococcus aureus [6]; Staphylococcus aureus, BAA-44, 24 h): 46.9 µM (≈ 18.8 µg/mL)
2 | Oc1ccc(Br)c2nc3cc(Cl)c(Cl)cc3nc12 | – | – | 100 µM | 37.5 µM (≈ 12.9 µg/mL) | 6.25 µM (≈ 2.15 µg/mL) | > 100 µM | 25 µM | 100 µM (≈ 34.4 µg/mL) | 2.7% | – | – | 0.78 µM (≈ 0.268 µg/mL) | 3.13 µM (≈ 1.08 µg/mL) | 1.17 µM (≈ 0.402 µg/mL) | 0.3 µM (≈ 0.103 µg/mL) | 1.56 µM (≈ 0.537 µg/mL) | 3.13 µM (≈ 1.08 µg/mL) | 0.78 µM (≈ 0.268 µg/mL) | solubility at 16 h [18]: 200 µM (≈ 68.8 µg/mL); pKa [19]: 8.42
3 | Oc1cccc2cccnc12 [OXYQUINOLINE] | – | – | – | – | – | – | – | – | – | 3.13 µM | 6.25 µM | – | – | – | – | – | – | 6.25 µM (≈ 0.907 µg/mL) | MIC (Staphylococcus aureus [20]): > 100 µM; Ratio (Staphylococcus aureus [21]): 16; Ratio (Staphylococcus aureus [22]): <2
4 | Oc1c(Br)cc(I)c2nc3cc(Cl)c(Cl)cc3nc12 | 9.38 µM | 3.13 µM (≈ 1.47 µg/mL) | 2.35 µM | 1.56 µM (≈ 0.733 µg/mL) | 0.1 µM (≈ 0.047 µg/mL) | > 50 µM | 0.2 µM | 0.2 µM (≈ 0.094 µg/mL) | 2.7% | 100 µM | – | 3.13 µM (≈ 1.47 µg/mL) | 0.1 µM (≈ 0.047 µg/mL) | 3.13 µM (≈ 1.47 µg/mL) | 0.3 µM (≈ 0.141 µg/mL) | 3.13 µM (≈ 1.47 µg/mL) | 12.5 µM (≈ 5.87 µg/mL) | 6.25 µM (≈ 2.94 µg/mL) | Activity (HeLa [23]): Non-toxic; Activity (HeLa [24]): 70%; Activity [25]: Active; solubility at 16 h [18]: 200 µM (≈ 94 µg/mL); Activity [26]: >99.99%
5 | Oc1ccc(Br)c2nc3cc(Br)c(Br)cc3nc12 | >200 µM | > 200 µM | >200 µM | > 200 µM | 6.25 µM (≈ 2.71 µg/mL) | – | >200 µM | > 200 µM | ≤ 1% | > 100 µM | 25 µM | 1.56 µM (≈ 0.675 µg/mL) | – | 1.56 µM (≈ 0.675 µg/mL) | 0.56 µM (≈ 0.242 µg/mL) | 3.13 µM (≈ 1.35 µg/mL) | – | 12.5 µM (≈ 5.41 µg/mL) | MIC (Staphylococcus aureus [20]): 0.1 µM
6 | CN(C)[C@@H]1C(O)=C(C(N)=O)C(=O)[C@@]2(O)C(O)=C3C(=O)c4c(O)cccc4[C@@](C)(O)[C@H]3C[C@@H]12 [TETRACYCLINE] | – | – | – | – | – | – | – | – | – | 1.56 µM | 18.8 µM | – | – | – | – | – | – | 1.17 µM (≈ 0.52 µg/mL) | Ratio (Staphylococcus aureus [22]): <2
7 | Oc1c(Br)cc(Br)c2nc3cc(Cl)c(Cl)cc3nc12 | – | – | – | – | 0.39 µM (≈ 0.165 µg/mL) | > 100 µM | 0.39 µM | 0.39 µM (≈ 0.165 µg/mL) | ≤ 1% | – | – | – | 0.08 µM (≈ 0.0338 µg/mL) | 50 µM (≈ 21.1 µg/mL) | 25 µM (≈ 10.6 µg/mL) | 0.3 µM (≈ 0.127 µg/mL) | 6.25 µM (≈ 2.64 µg/mL) | – | MBEC (Staphylococcus aureus [2]): 12.5 µM; MBC (Staphylococcus aureus [2]): 6.25 µM (≈ 2.64 µg/mL); Activity [26]: >99.99%
